Data: ChEMBL document CHEMBL1154729, “Discovery of novel antitubercular 2,10-dihydro-4aH-chromeno[3,2-c]pyridin-3-yl derivatives” (Eur J Med Chem, 2010)
≈ marks a conversion by molar mass, not a printed value.

Tested on: not listed separately
Experiment: Selectivity index, ratio of IC50 for african green monkey Vero cells to MIC for multidrug-resistant Mycobacterium tuberculosis
Type: functional

In the case of `CCc1ccc(C(=O)NCC2=C[C@@H]3Oc4ccccc4C(=O)C3=CN2c2ncccc2C)cc1`, the “Selectivity Index” value is reported as 1977.

Tested on: Mycobacterium tuberculosis
Experiment: Antimycobacterial activity against multidrug-resistant Mycobacterium tuberculosis by agar dilution method
Type: functional
Outline: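 Agar dilution MIC on Middlebrook 7H11 agar supplemented with OADC, following NCCLS-like procedure; determined in duplicate.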

Point of comparison: `Cc1ccc2ccc(C(=O)NCC3=C[C@@H]4Oc5ccccc5C(=O)C4=CN3c3ncc(Br)cc3Br)cc2c1`, MIC 0.61 µM (≈ 0.385 µg/mL). Against it:
- Cc1ccc2ccc(C(=O)NCC3=C[C@@H]4Oc5ccccc5C(=O)C4=CN3c3ncccc3C)cc2c1 — 4.7-fold lower, 0.13 µM (≈ 0.0634 µg/mL)
- Cc1cccnc1N1C=C2C(=O)c3ccccc3O[C@H]2C=C1CNC(=O)c1cccc(Cl)c1 — 2.8-fold higher, 1.7 µM (≈ 0.778 µg/mL)
- Cc1cccnc1N1C=C2C(=O)c3ccccc3O[C@H]2C=C1CNC(=O)c1ccc(Cl)cc1 — 5.6-fold higher, 3.4 µM (≈ 1.56 µg/mL)
- O=C(NCC1=C[C@@H]2Oc3ccccc3C(=O)C2=CN1c1ncc(Br)cc1Br)c1ccc(Cl)cc1 — 4.8-fold higher, 2.95 µM (≈ 1.77 µg/mL)
- Cc1ccc(C(=O)NCC2=C[C@@H]3Oc4ccccc4C(=O)C3=CN2c2ncccc2C)cc1 — 2.9-fold higher, 1.78 µM (≈ 0.779 µg/mL)
- O=C(NCC1=C[C@@H]2Oc3ccccc3C(=O)C2=CN1c1ncc(Br)cc1Br)c1ccc2ccccc2c1 — 8.3-fold higher, 5.04 µM (≈ 3.11 µg/mL)
- CCc1ccc(C(=O)NCC2=C[C@@H]3Oc4ccccc4C(=O)C3=CN2c2ncccc2C)cc1 — 8.7-fold lower, 0.07 µM (≈ 0.0316 µg/mL)
- CCc1ccc(C(=O)NCC2=C[C@@H]3Oc4ccccc4C(=O)C3=CN2c2ncc(Br)cc2Br)cc1 — 2.1-fold higher, 1.3 µM (≈ 0.774 µg/mL)
- O=C(NCC1=C[C@@H]2Oc3ccccc3C(=O)C2=CN1c1ncc(Br)cc1Br)c1cccc(Cl)c1 — 4.3-fold higher, 2.6 µM (≈ 1.56 µg/mL)
- Cc1cccnc1N1C=C2C(=O)c3ccccc3O[C@H]2C=C1CNC(=O)c1ccc2ccccc2c1 — within 1.5-fold, 0.42 µM (≈ 0.199 µg/mL)
- O=C(NCC1=C[C@@H]2Oc3ccccc3C(=O)C2=CN1c1ncc(Br)cc1Br)c1ccc(Cl)c(Cl)c1 — 8-fold higher, 4.91 µM (≈ 3.12 µg/mL)
- COc1ccc(C(=O)NCC2=C[C@@H]3Oc4ccccc4C(=O)C3=CN2c2ncccc2C)cc1 — 5.6-fold higher, 3.44 µM (≈ 1.56 µg/mL)
- Cc1cccnc1N1C=C2C(=O)c3ccccc3O[C@H]2C=C1CNC(=O)c1ccc(F)cc1 — 12-fold higher, 7.09 µM (≈ 3.13 µg/mL)
- Cc1cccnc1N1C=C2C(=O)c3ccccc3O[C@H]2C=C1CNC(=O)c1ccccc1 — 6-fold higher, 3.68 µM (≈ 1.56 µg/mL)
- CC[C@@H](CO)NCCN[C@@H](CC)CO [ETHAMBUTOL] — 200-fold higher, 122 µM (≈ 25 µg/mL)
- NNC(=O)c1ccncc1 [ISONIAZID] — 75-fold higher, 45.6 µM (≈ 6.25 µg/mL)
- CO[C@H]1/C=C/O[C@@]2(C)Oc3c(C)c(O)c4c(O)c(c(/C=N/N5CCN(C)CC5)c(O)c4c3C2=O)NC(=O)/C(C)=C\C=C\[C@H](C)[C@H](O)[C@@H](C)[C@@H](O)[C@@H](C)[C@H](OC(C)=O)[C@@H]1C [RIFAMPIN] — 6.2-fold higher, 3.79 µM (≈ 3.12 µg/mL)
